Experimental data published in ChEMBL document CHEMBL1255218, “Development of molecular probes for the human 5-HT(6) receptor” (J Med Chem, 2010).
Calls of active or inactive are those of the source. No cut-off for these calls is given here.

Assays:
[1] = target: T1, 5-hydroxytryptamine receptor 6 (Homo sapiens, UniProt P50406); assay: Binding affinity to human 5HT6 receptor expressed in COS7 cells assessed as emission fluorescence intensity; format: cell-based; details: COS-7
[2] = target: T1, 5-hydroxytryptamine receptor 6; assay: Displacement of [3H]LSD from human 5HT6 receptor expressed in HEK293 cells; format: cell-based
Procedure, shortened: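 Membranes from HEK-293 cells stably expressing human 5-HT6R, in 50 mM Tris-HCl, 10 mM MgCl2, 0.5 mM EDTA, pH 7.4. Incubated 60 min at 37 °C with 2.5 nM [3H]LSD and competitor (10^-5 to 10^-10 M). Nonspecific binding defined with 100 μM serotonin. Filtered on 0.5% PEI-soaked filters; scintillation count. Ki by Cheng-Prusoff; 2-4 experiments in triplicate.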

[3] = target: T1, 5-hydroxytryptamine receptor 6; assay: Binding affinity to human 5HT6 receptor assessed as emission fluorescence intensity

T1 sequence (P50406 whole entry): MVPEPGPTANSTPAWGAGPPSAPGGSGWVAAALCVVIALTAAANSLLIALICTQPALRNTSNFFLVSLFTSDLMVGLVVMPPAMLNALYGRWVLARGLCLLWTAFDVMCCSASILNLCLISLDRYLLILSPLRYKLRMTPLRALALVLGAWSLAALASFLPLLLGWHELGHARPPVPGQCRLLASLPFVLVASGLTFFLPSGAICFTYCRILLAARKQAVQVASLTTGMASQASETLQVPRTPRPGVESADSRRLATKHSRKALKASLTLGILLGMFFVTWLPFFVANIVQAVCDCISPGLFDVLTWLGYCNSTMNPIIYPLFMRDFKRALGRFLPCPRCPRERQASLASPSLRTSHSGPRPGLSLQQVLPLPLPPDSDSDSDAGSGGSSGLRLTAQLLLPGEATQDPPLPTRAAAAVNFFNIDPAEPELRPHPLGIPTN

Row | Compound | Activity [1] | Ki [2] | Activity [3]
1 | COc1ccc(NS(=O)(=O)c2sc3ccc(Cl)cc3c2C)cc1N1CCN(S(=O)(=O)c2cccc3c(N(C)C)cccc23)CC1 | 730 a.u. | 165 nM | 
2 | COc1ccc(N(CCCCNS(=O)(=O)c2cccc3c(N(C)C)cccc23)S(=O)(=O)c2sc3ccc(Cl)cc3c2C)cc1N1CCNCC1 | 221 a.u. | 747 nM | 
3 | COc1ccc(N(CCCCCCCCNS(=O)(=O)c2cccc3c(N(C)C)cccc23)S(=O)(=O)c2sc3ccc(Cl)cc3c2C)cc1N1CCNCC1 | > 1000 a.u. | 215 nM | 
4 | COc1ccc(NS(=O)(=O)c2sc3ccc(Cl)cc3c2C)cc1N1CCN(CCCCCCNC(=O)CCCC[C@@H]2SC[C@@H]3NC(=O)N[C@@H]32)CC1 |  | 90 nM | 
5 | COc1ccc(NS(=O)(=O)c2cccc3c(N(C)C)cccc23)cc1N1CCN(CCCCCCNS(=O)(=O)c2cccc3c(N(C)C)cccc23)CC1 | 287 a.u. | 554 nM | 
6 | COc1ccc(NS(=O)(=O)c2sc3ccc(Cl)cc3c2C)cc1N1CCN(CCCCCCNS(=O)(=O)c2cccc3c(N(C)C)cccc23)CC1 | > 1000 a.u. | 266 nM | 
7 | COc1ccc(NS(=O)(=O)c2sc3ccc(Cl)cc3c2C)cc1N1CCN(CCCCCCCCNS(=O)(=O)c2cccc3c(N(C)C)cccc23)CC1 | > 1000 a.u. | 447 nM | 
8 | COc1ccc(N(S(=O)(=O)c2sc3ccc(Cl)cc3c2C)S(=O)(=O)c2cccc3c(N(C)C)cccc23)cc1N1CCNCC1 | 19 a.u. | 27 nM | 
9 | COc1ccc(N(S(=O)(=O)c2cccc3c(N(C)C)cccc23)S(=O)(=O)c2cccc3c(N(C)C)cccc23)cc1N1CCNCC1 | 35 a.u. | 135 nM | 
10 | COc1ccc(NS(=O)(=O)c2ccc(-c3ncc(-c4ccc(N(C)C)cc4)o3)cc2)cc1N1CCNCC1 |  | 523 nM | inactive
11 | COc1ccc(NS(=O)(=O)c2cccc3c(N(C)C)cccc23)cc1N1CCN(CCCCCCCCNS(=O)(=O)c2cccc3c(N(C)C)cccc23)CC1 | 450 a.u. | 194 nM | 
12 | COc1ccc(NS(=O)(=O)c2cccc3c(N(C)C)cccc23)cc1N1CCN(CCCCNS(=O)(=O)c2cccc3c(N(C)C)cccc23)CC1 | > 1000 a.u. | 175 nM | 
13 | COc1ccc(NS(=O)(=O)c2cccc3c(N(C)C)cccc23)cc1N1CCNCC1 | 52 a.u. | 8 nM | 
14 | Cc1c(S(=O)(=O)Nc2ccc(OCCCCCCCCNS(=O)(=O)c3cccc4c(N(C)C)cccc34)c(N3CCNCC3)c2)sc2ccc(Cl)cc12 | 700 a.u. | 741 nM | 
